How the values were obtained:
[1] = Clearance in mouse liver microsomes at 1 umol/l after 20 mins by LC/MS/MS analysis
[2] = Lipophilicity, log D of the compound at pH 7.4; conditions: buffer
[3] = Clearance in human liver microsomes at 1 umol/l after 20 mins by LC/MS/MS analysis
[4] = Oral bioavailability in BALB/cAJcl mouse at 10 mg/kg by LC/MS/MS analysis; assay type: ADME, organism-based; conditions: in vivo
Outline: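 Female BALB/cAJcl mice, seven weeks old, were dosed orally at 10 mg/kg and intravenously at 1 mg/mL/kg. Plasma compound concentrations were measured by LC/MS/MS.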

MDA-MB-231 [5] = assay: Growth inhibition of human MDA-MB-231 cells assessed as cell viability after 3 days by CellTitre-Glo Luminescent assay; assay type: functional; conditions: MDA-MB-231, 72 h
MDA-MB-231 [6] = assay: Antitumor activity against human MDA-MB-231 cells expressing luciferase gene xenografted in po dosed athymic nude BALB/cAJcl mouse assessed as tumor regression administered bid measured on day 14; assay type: functional, organism-based
MDA-MB-231 [7] = assay: Antitumor activity against human MDA-MB-231 cells expressing luciferase gene xenografted in athymic nude BALB/cAJcl mouse assessed as tumor growth inhibition at 30 mg/kg, po bid measured on day 14 relative to control; assay type: functional
Mus musculus = assay: Toxicity in athymic nude BALB/cAJcl mouse xenografted with human MDA-MB-231 cells expressing luciferase gene at 30 mg/kg, po bid measured on day 14; assay type: organism-based; design: dose 30 mg/kg, route oral; conditions: in vivo
MDA-MB-231 [8] = assay: Antitumor activity against human MDA-MB-231 cells expressing luciferase gene xenografted in athymic nude BALB/cAJcl mouse assessed as tumor growth inhibition at 100 mg/kg, po bid measured on day 14 relative to control; assay type: functional
[9] = Permeability of the compound by PAMPA; assay type: ADME; conditions: read-out: permeability

Row | SMILES | microsomal CLint at 20 min, 1 µM [1] | logD [2] | microsomal CLint at 20 min, 1 µM [3] | bioavailability [4] | GI50 (MDA-MB-231 [5]) | Papp [9] | Activity (MDA-MB-231 [6]) | T/C (MDA-MB-231 [7]) | Activity (Mus musculus) | T/C (MDA-MB-231 [8])
1 | CN[C@@H](C)C(=O)N[C@H](C(=O)N1C[C@@H]2CCCN2C[C@H]1C(=O)N[C@@H]1CCOc2ccccc21)C1CCC(F)(F)CC1 | 2 µL/min/mg | 1.94 | 38 µL/min/mg | 13% | 15 nM |  |  |  |  | 
2 | CN[C@@H](C)C(=O)N[C@H](C(=O)N1C[C@H]2CCCN2C[C@H]1C(=O)N[C@@H]1CCC(=O)c2ccccc21)C1CCCCC1 | 161 µL/min/mg |  | 154 µL/min/mg | 30% | 21 nM |  |  |  |  | 
3 | CN[C@@H](C)C(=O)N[C@H](C(=O)N1C[C@H]2CCCN2C[C@H]1C(=O)N[C@H]1CCCc2ccccc21)C1CCCCC1 | 239 µL/min/mg |  | 236 µL/min/mg |  |  |  |  |  |  | 
4 | CN[C@@H](C)C(=O)N[C@H](C(=O)N1C[C@H]2CCCN2C[C@H]1C(=O)N[C@H](C)c1ccccc1)C1CCCCC1 | 115 µL/min/mg |  | 82 µL/min/mg | 63% | 20 nM |  |  |  |  | 
5 | CN[C@@H](C)C(=O)N[C@H](C(=O)N1C[C@H]2CCCN2C[C@H]1C(=O)N[C@@H]1CCOc2ccccc21)C1CCOCC1 | 21 µL/min/mg | 1.75 | 15 µL/min/mg | 12% | 20 nM |  |  |  |  | 
6 | CN[C@@H](C)C(=O)N[C@H](C(=O)N1C[C@H]2CCCN2C[C@H]1C(=O)N[C@@H]1CCC(F)(F)c2ccccc21)C1CCCCC1 | 208 µL/min/mg |  | 130 µL/min/mg | 26% | 18 nM |  |  |  |  | 

More lines, main results first:

Row | microsomal CLint at 20 min, 1 µM [1] | logD [2] | microsomal CLint at 20 min, 1 µM [3] | bioavailability [4] | GI50 (MDA-MB-231 [5]) | Papp [9] | SMILES | Activity (MDA-MB-231 [6]) | T/C (MDA-MB-231 [7]) | Activity (Mus musculus) | T/C (MDA-MB-231 [8])
7 | 116 µL/min/mg | 2.91 | 128 µL/min/mg | 41% | 5.7 nM |  | CN[C@@H](C)C(=O)N[C@H](C(=O)N1C[C@H]2CCCN2C[C@H]1C(=O)N[C@@H]1CCOc2ccccc21)C1CCCCC1 |  |  |  | 
8 | 232 µL/min/mg |  | 218 µL/min/mg | 6% | 6.2 nM |  | CN[C@@H](C)C(=O)N[C@H](C(=O)N1C[C@H]2CCCN2C[C@H]1C(=O)N[C@@H]1CCCc2ccccc21)C1CCCCC1.Cl.Cl |  |  |  | 
9 | 129 µL/min/mg | 2.17 | 90 µL/min/mg | 33% | 11 nM |  | CN[C@@H](C)C(=O)N[C@H](C(=O)N1C[C@H]2CCCN2C[C@H]1C(=O)N[C@@H]1CCOc2ccccc21)c1ccccc1 |  |  |  | 
10 |  | 1.6 | 4 µL/min/mg |  | 11 nM |  | CN[C@@H](C)C(=O)N[C@H](C(=O)N1C[C@H]2C[C@@H](O)CN2C[C@H]1C(=O)N[C@@H]1CCOc2ccccc21)C1CCC(F)(F)CC1 |  |  |  | 
11 | 147 µL/min/mg | 2.56 | 170 µL/min/mg | 21% | 8 nM |  | CN[C@@H](C)C(=O)N[C@H](C(=O)N1C[C@H]2CC(F)(F)CN2C[C@H]1C(=O)N[C@@H]1CCOc2ccccc21)C1CCC(F)(F)CC1 |  |  |  | 
12 | 40 µL/min/mg | 2.6 | 52 µL/min/mg | 50% | 1.8 nM | 4.4 ×10⁻⁶ cm/s | CCO[C@@H]1C[C@@H]2CN(C(=O)[C@@H](NC(=O)[C@H](C)NC)C3CCC(F)(F)CC3)[C@H](C(=O)N[C@@H]3CCOc4ccccc43)CN2C1 | Dose-dependent effect | -53% | Non-toxic | -62%
13 | 66 µL/min/mg | 2.43 | 82 µL/min/mg | 53% | 13 nM | 0.3 ×10⁻⁶ cm/s | CN[C@@H](C)C(=O)N[C@H](C(=O)N1C[C@H]2CCCN2C[C@H]1C(=O)N[C@@H]1CCOc2ccccc21)C1CCC(F)(F)CC1 |  |  |  | 

Source: ChEMBL document CHEMBL2311403, “Design and synthesis of potent inhibitor of apoptosis (IAP) proteins antagonists bearing an octahydropyrrolo[1,2-a]pyrazine scaffold as a novel proline mimetic” (J Med Chem, 2013)
